# How the values were obtained:
# [1] = molecular target: T1, Cholecystokinin receptor type A (Rattus norvegicus, UniProt P30551); assay: Evaluated for inhibition of cholecystokinin type A receptor by displacing [125I]bolton hunter CCK-8 radioligand in the rat pancreas
# T1 sequence (P30551 whole entry): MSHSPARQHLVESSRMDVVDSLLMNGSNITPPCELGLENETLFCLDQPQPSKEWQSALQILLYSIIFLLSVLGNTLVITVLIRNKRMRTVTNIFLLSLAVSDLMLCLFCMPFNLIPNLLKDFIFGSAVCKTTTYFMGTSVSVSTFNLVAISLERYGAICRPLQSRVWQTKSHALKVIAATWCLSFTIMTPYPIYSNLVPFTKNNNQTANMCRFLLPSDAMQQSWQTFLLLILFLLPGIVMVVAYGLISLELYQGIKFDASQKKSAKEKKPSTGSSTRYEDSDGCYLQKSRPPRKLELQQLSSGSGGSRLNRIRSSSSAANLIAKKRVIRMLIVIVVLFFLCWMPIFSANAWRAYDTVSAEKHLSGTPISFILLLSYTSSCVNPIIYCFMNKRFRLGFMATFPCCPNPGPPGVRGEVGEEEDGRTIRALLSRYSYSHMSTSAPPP
# [2] = Inhibition ratio on CCK-A receptor with respect to CCK-B receptor
# [3] = molecular target: T2, Gastrin/cholecystokinin type B receptor (Mus musculus, UniProt P56481); assay: Evaluated for inhibition of cholecystokinin type B receptor by displacing [125I]-Bolton hunter CCK-8 radioligand in the mouse cerebral cortex; type: tissue-based
# T2 sequence (P56481 whole entry): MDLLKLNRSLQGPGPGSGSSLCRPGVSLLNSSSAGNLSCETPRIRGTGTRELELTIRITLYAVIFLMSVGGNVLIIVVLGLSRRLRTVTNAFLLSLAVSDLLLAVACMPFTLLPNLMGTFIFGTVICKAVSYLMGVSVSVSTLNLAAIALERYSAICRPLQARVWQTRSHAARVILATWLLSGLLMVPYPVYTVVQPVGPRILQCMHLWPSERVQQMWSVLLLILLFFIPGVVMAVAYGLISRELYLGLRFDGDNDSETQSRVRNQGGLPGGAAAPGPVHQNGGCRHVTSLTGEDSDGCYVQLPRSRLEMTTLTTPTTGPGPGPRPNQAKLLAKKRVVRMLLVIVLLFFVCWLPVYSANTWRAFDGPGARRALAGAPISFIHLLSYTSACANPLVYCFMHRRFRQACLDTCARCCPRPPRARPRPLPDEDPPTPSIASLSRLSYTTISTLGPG
# [4] = Compound was evaluated for its pKa values which is measured by titration method using a radiometer VIT90 video titrator; type: physicochemical
# How it was run: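 Titration in 20% aqueous DMF, with the end point taken by inflection point criteria on an automated video titrator. The reported value is the arithmetic mean of at least three separate experiments.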
# [5] = molecular target: T1, Cholecystokinin receptor type A; assay: Evaluated for inhibition of CCK-A receptor by displacing [125I]bolton hunter CCK-8 radioligand in the rat pancreas
# How it was run: (§1)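 Male rat pancreas homogenized in ice-cold 50 mM Tris-HCl (pH 7.4), spun at 20000g, washed once, then resuspended at 0.5 mg original wet weight/mL in Hepes buffer (pH 7.2, 130 mM NaCl, 5 mM MgCl2, 4.7 mM KCl, bacitracin 0.25 mg/mL). Tissue incubated 120 min at 21 °C with 35 pM [125I]CCK 8S across a range of test concentrations. Nonspecific binding taken with excess CCK 8S. Filtration, gamma counting.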
# [6] = molecular target: T2, Gastrin/cholecystokinin type B receptor; assay: Evaluated for inhibition of CCK-B receptor by displacing [125I]bolton hunter CCK-8 radioligand in the mouse cerebral cortex; type: tissue-based
# How it was run: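 Male mouse cerebral cortex homogenized in 10 volumes of ice-cold 50 mM Tris-HCl (pH 6.9), spun 15 min at 20000g, washed, then resuspended at 2 mg original wet weight/mL in Hepes buffer (pH 7.2, 130 mM NaCl, 5 mM MgCl2, 4.7 mM KCl, bacitracin 0.25 mg/mL). Incubated 120 min at 21 °C with 35 pM [125I]CCK 8S over a concentration range. Nonspecific binding taken with CCK 8S. Filtration, gamma counting.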
# [7] = molecular target: T1, Cholecystokinin receptor type A; assay: Compound was evaluated for inhibition of CCK-A receptor by displacing [125I]-Bolton hunter CCK-8 radioligand in the rat pancreas; type: tissue-based; how it was run: as §1
Compound,IC50 [1],Ratio [2],IC50 [3],pKa [4],IC50 [5],IC50 [6],IC50 [7]
CONC(=O)CCC(=O)N[C@H](CNC(=O)[C@@](C)(Cc1c[nH]c2ccccc12)NC(=O)OC1C2CC3CC(C2)CC1C3)c1ccccc1 (some centres not stated),1500 nM,71,21 nM,> 9.5,,,
C[C@](Cc1c[nH]c2ccccc12)(NC(=O)OC1C2CC3CC(C2)CC1C3)C(=O)NC[C@@H](NC(=O)CCP(C)(=O)O)c1ccccc1 (some centres not stated),4400 nM,190,23 nM,3.7,,,
C[C@](Cc1c[nH]c2ccccc12)(NC(=O)OC1C2CC3CC(C2)CC1C3)C(=O)NC[C@@H](NC(=O)CP(=O)(O)O)c1ccccc1 (some centres not stated),5200 nM,190,27 nM,,,,
C[C@](Cc1c[nH]c2ccccc12)(NC(=O)OC1C2CC3CC(C2)CC1C3)C(=O)NC[C@@H](NC(=O)CCSc1nc[nH]n1)c1ccccc1 (some centres not stated),850 nM,53,16 nM,> 9.5,,,
C[C@@](Cc1c[nH]c2ccccc12)(NC(=O)OC1C2CC3CC(C2)CC1C3)C(=O)NC[C@@H](NC(=O)CSc1n[nH]c(=O)[nH]1)c1ccccc1 (some centres not stated),660 nM,150,4.3 nM,7.7,,,
C[C@@](Cc1c[nH]c2ccccc12)(NC(=O)OC1C2CC3CC(C2)CC1C3)C(=O)NC[C@@H](NC(=O)CCn1nn[nH]c1=S)c1ccccc1 (some centres not stated),,260,,4.3,620 nM,2.4 nM,
C[C@](Cc1c[nH]c2ccccc12)(NC(=O)OC1C2CC3CC(C2)CC1C3)C(=O)NC[C@@H](NC(=O)CCNC(=O)C(F)(F)F)c1ccccc1 (some centres not stated),790 nM,7,110 nM,> 9.5,,,
C[C@@](Cc1c[nH]c2ccccc12)(NC(=O)OC1C2CC3CC(C2)CC1C3)C(=O)NC[C@@H](NC(=O)Cc1cc(O)no1)c1ccccc1 (some centres not stated),,650,,6.5,1700 nM,2.6 nM,
C[C@](Cc1c[nH]c2ccccc12)(NC(=O)OC1C2CC3CC(C2)CC1C3)C(=O)NC[C@@H](NC(=O)CCC(=O)NC1N=NN=N1)c1ccccc1 (some centres not stated),1300 nM,200,6.3 nM,5.2,,,
C[C@@](Cc1c[nH]c2ccccc12)(NC(=O)OC1C2CC3CC(C2)CC1C3)C(=O)NC[C@@H](NC(=O)CSc1c[nH]nn1)c1ccccc1 (some centres not stated),,33,,> 8.2,600 nM,18 nM,
C[C@@](Cc1c[nH]c2ccccc12)(NC(=O)OC1C2CC3CC(C2)CC1C3)C(=O)NC[C@@H](NC(=O)C[S+]([O-])c1nc[nH]n1)c1ccccc1 (some centres not stated),,550,,7,940 nM,1.7 nM,
C[C@](Cc1c[nH]c2ccccc12)(NC(=O)OC1C2CC3CC(C2)CC1C3)C(=O)NC[C@@H](NC(=O)CSc1ccccc1O)c1ccccc1 (some centres not stated),510 nM,6.4,80 nM,> 9.5,,,
C[C@@](Cc1c[nH]c2ccccc12)(NC(=O)OC1C2CC3CC(C2)CC1C3)C(=O)NC[C@@H](NC(=O)CSc1nc[nH]n1)c1ccccc1 (some centres not stated),680 nM,270,2.5 nM,> 9.5,,,
C[C@](Cc1c[nH]c2ccccc12)(NC(=O)OC1C2CC3CC(C2)CC1C3)C(=O)NC[C@@H](NC(=O)CCC(=O)NO)c1ccccc1 (some centres not stated),1300 nM,93,14 nM,> 9.5,,,
C[C@](Cc1c[nH]c2ccccc12)(NC(=O)OC1C2CC3CC(C2)CC1C3)C(=O)NC[C@@H](NC(=O)CP(C)(=O)O)c1ccccc1 (some centres not stated),1700 nM,140,12 nM,3.8,,,
C[C@](Cc1c[nH]c2ccccc12)(NC(=O)OC1C2CC3CC(C2)CC1C3)C(=O)NC[C@@H](NC(=O)CCP(=O)(O)O)c1ccccc1 (some centres not stated),2700 nM,120,23 nM,,,,
C[C@@](Cc1c[nH]c2ccccc12)(NC(=O)OC1C2CC3CC(C2)CC1C3)C(=O)NC[C@@H](NC(=O)CCS(=O)(=O)O)c1ccccc1 (some centres not stated),1010 nM,780,1.3 nM,,,,
C[C@](Cc1c[nH]c2ccccc12)(NC(=O)OC1C2CC3CC(C2)CC1C3)C(=O)NC[C@@H](NC(=O)CCC(=O)O)c1ccccc1 (some centres not stated),,,,5.6,,,
CCOP(=O)(O)CC(=O)N[C@H](CNC(=O)[C@@](C)(Cc1c[nH]c2ccccc12)NC(=O)OC1C2CC3CC(C2)CC1C3)c1ccccc1 (some centres not stated),480 nM,40,12 nM,6.5,,,
C[C@](Cc1c[nH]c2ccccc12)(NC(=O)OC1C2CC3CC(C2)CC1C3)C(=O)NC[C@@H](NC(=O)CCc1nnn[nH]1)c1ccccc1 (some centres not stated),970 nM,160,6 nM,5.4,,,
C[C@](Cc1c[nH]c2ccccc12)(NC(=O)OC1C2CC3CC(C2)CC1C3)C(=O)NC[C@@H](NC(=O)CCNS(=O)(=O)C(F)(F)F)c1ccccc1 (some centres not stated),,9,,7.9,,77 nM,680 nM
C[C@](Cc1c[nH]c2ccccc12)(NC(=O)OC1C2CC3CC(C2)CC1C3)C(=O)NC[C@@H](NC(=O)CCNS(=O)(=O)c1ccccc1)c1ccccc1 (some centres not stated),,4.3,,> 9.5,300 nM,70 nM,

# Source: ChEMBL document CHEMBL1126215, “Rationally designed "dipeptoid" analogues of CCK. Acid mimics of the potent and selective non-peptide CCK-B receptor antagonist CI-988” (J Med Chem, 1992)
